Publication PMC3206604 (Journal of natural products, 2011)

What was measured:
[1] = system: HT-29 human colon cancer cells; assay: Mitochondrial transmembrane potential; format: cell-based; conditions: HT-29 cells; for MTP ED50: reduction of mitochondrial transmembrane potential (ΔΨm)
In short: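 ΔΨm detected with a JC-1 mitochondrial membrane potential kit, following a previously established protocol. A positive control was run alongside the test compounds. Values were reported as ED50.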

human 20S proteasome [2] = molecular target: human 20S proteasome (Homo sapiens, UniProt P28074); assay: Proteasome inhibition assay; format: biochemical; conditions: for proteasome ED50 / IC50: Table 3, results expressed as ED50; for IC50: read-out: proteasome ED50
[3] = system: human colon cancer cells (HT-29); assay: Cytotoxicity assay; format: cell-based; conditions: HT-29 cells, standard protocol
human 20S proteasome [4] = assay: Proteasome inhibition assay; format: biochemical; conditions: Table 3, results expressed as ED50

Compound | MTP ED50 [1] | proteasome ED50 (human 20S proteasome [2]) | other results
5,7-dihydroxy-6-(2‴-hydroxy-5‴-(2′‴-hydroxy-5′‴-(2″‴-hydroxy-5″‴-(2‴‴-hydroxybenzyl)benzyl)benzyl) benzyl)-8-(2″-hydroxybenzyl)-flavanone [compound 3] | 2.5 µM | >20 µM | 
5″-(2′‴-hydroxybenzyl)uvarinol [compound 9] | 2.3 µM | >20 µM | 
7-methoxychamanetin [compound 6] | 13.6 µM | >20 µM | 
7-methoxydichamanetin [compound 8] | 1.6 µM | 3.45 ± 0.18 µM | 
CC(=O)O[C@H]1C(=O)[C@@]2(C)[C@H]([C@H](OC(=O)c3ccccc3)[C@]3(O)C[C@H](OC(=O)[C@H](O)[C@@H](NC(=O)c4ccccc4)c4ccccc4)C(C)=C1C3(C)C)[C@]1(OC(C)=O)CO[C@@H]1C[C@@H]2O [Paclitaxel] |  |  | cytotoxicity ED50 [3]: 0.006 µM
O=C1C[C@@H](c2ccccc2)Oc2c(Cc3cc(Cc4cc(Cc5ccccc5O)ccc4O)ccc3O)c(O)c(Cc3ccccc3O)c(O)c21 [compound 1, (2S)-5,7-dihydroxy-8-(2″-hydroxy-5″-(2′‴-hydroxy-5′‴-(2″‴-hydroxybenzyl)benzyl)benzyl)-6-(2‴-hydroxybenzyl)-flavanone] | 3.7 µM | >20 µM | 
O=C1C[C@@H](c2ccccc2)Oc2c(Cc3ccccc3O)c(O)c(Cc3cc(Cc4cc(Cc5ccccc5O)ccc4O)ccc3O)c(O)c21 [compound 2, (2S)-5,7-dihydroxy-6-(2‴-hydroxy-5‴-(2′‴-hydroxy-5′‴-(2″‴-hydroxybenzyl)benzyl)benzyl)-8-(2″-hydroxybenzyl)-flavanone] | 6.8 µM | >20 µM | 
O=C1C[C@@H](c2ccccc2)Oc2c(Cc3cc(Cc4ccccc4O)ccc3O)c(O)c(Cc3cc(Cc4cc(Cc5ccccc5O)ccc4O)ccc3O)c(O)c21 [compound 4, (2S)-5,7-dihydroxy-6-(2‴-hydroxy-5‴-(2″‴-hydroxy-5″‴-(2‴‴-hydroxybenzyl)benzyl)benzyl)-8-(2″-hydroxy-5′‴-(2′‴-hydroxybenzyl)benzyl)-flavanone] | 3.9 µM | >20 µM | 
O=C1C[C@@H](c2ccccc2)Oc2cc(O)c(Cc3ccccc3O)c(O)c21 [compound 5, isochamanetin] | 7.7 µM |  | IC50 (human 20S proteasome [2]): > 20 µM
O=C1C[C@@H](c2ccccc2)Oc2c(Cc3ccccc3O)c(O)c(Cc3ccccc3O)c(O)c21 [compound 7, dichamanetin] | 3.6 µM |  | proteasome ED50 (human 20S proteasome [4]): >20 µM; inhibitory effect in proteasome assay (human 20S proteasome [2]; human 20S proteasome bioassay): did not show any inhibitory effect
O=C1C[C@@H](c2ccccc2)Oc2cc(O)cc(O)c21 [compound 10, pinocembrin] | >20 µM |  | MTP ED50 (text, printed in μg/mL) ([1]; called inactive): > 20 µg/mL; IC50 (human 20S proteasome [2]): 2.87 ± 0.26 µM
pipercallosine [compound 11] | 4.6 µM | >20 µM | 
